# Assay outcomes from PubChem.
# Compounds with a hit are over-represented: about 2.3% of the library has one in this group of screens.
# TRPC6 inhibitor = mouse TRPC6 channel inhibitors, primary screen, cell-based, HEK293, membrane potential dye. B-score at 10 µM. ACh-evoked depolarization; stronger effect = lower value. hit rate 1.1% among 310,000. Short transient receptor potential channel 6 (Mus musculus), Q61143;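 active means B-score under library mean minus 3 SD, initial fluorescence not abnormally high, positive integrated signal ratio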;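 further: B-score derived from integrated fluorescence ratio over the kinetic read; more negative B-score means stronger inhibition of depolarization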
# TRPC4 potent = positive allosteric modulators of TRPC4, primary screen, cell-based, mouse TRPC4beta, HEK293 mu-opioid, Fluo-4 calcium; Short transient receptor potential channel 4 (Mus musculus), Q9QUQ5; DAMGO EC20, Fluo-4 Ca2+ flux; stronger effect = higher value; B-score at 10 µM; hit rate 0.42% among 310,000; AID 2227, 2009;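 active means B-score of calcium response area above 5 SD of library B-scores, with initial fluorescence ratio within 5 SD of library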;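 further: B-score of integrated fluorescence ratio over time as area under calcium response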
# Target sequence (Q9QUQ5 whole entry, looked up): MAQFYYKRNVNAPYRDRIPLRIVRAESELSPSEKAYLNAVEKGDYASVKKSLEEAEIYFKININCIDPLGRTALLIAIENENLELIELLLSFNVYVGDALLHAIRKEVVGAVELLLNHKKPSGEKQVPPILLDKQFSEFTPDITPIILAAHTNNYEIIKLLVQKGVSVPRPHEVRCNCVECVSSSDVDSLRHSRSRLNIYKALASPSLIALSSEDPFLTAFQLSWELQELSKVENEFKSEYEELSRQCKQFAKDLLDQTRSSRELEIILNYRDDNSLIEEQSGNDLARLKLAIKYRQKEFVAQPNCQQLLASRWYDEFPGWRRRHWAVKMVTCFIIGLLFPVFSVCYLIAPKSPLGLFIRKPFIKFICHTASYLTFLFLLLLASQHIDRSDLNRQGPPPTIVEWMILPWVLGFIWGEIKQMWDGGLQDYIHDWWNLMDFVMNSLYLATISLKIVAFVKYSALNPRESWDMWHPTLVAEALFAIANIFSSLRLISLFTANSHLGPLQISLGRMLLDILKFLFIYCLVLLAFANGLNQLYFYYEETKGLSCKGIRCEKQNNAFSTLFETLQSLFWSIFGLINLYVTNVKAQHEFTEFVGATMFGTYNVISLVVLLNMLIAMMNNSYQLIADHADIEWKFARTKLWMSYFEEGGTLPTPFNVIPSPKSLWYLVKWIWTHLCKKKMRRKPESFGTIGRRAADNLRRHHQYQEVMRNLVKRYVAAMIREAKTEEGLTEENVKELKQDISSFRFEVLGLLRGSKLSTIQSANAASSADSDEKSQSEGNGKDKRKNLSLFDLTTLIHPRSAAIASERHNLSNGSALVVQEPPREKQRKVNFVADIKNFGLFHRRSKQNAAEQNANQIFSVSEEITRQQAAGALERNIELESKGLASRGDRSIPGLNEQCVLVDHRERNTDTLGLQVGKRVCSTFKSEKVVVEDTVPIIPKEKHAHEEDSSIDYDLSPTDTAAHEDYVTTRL
# TRPC6 activator = mouse TRPC6 channel activators, primary screen, cell-based, HEK293, membrane potential dye; hit rate 0.13% among 310,000; HEK293-TRPC6 membrane potential dye fluorescence; stronger effect = higher value; B-score at 10 µM; Short transient receptor potential channel 6 (Mus musculus), Q61143; AID 2550, 2010;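 active means B-score of the integrated fluorescence ratio above library mean plus 3 SD, and starting fluorescence ratio within library mean plus 5 SD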;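 further: higher score means more depolarization so channel activation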
# TRPC4 inh = inhibitors of mouse TRPC4 channel, primary screen, Fluo4 calcium, HEK293 TRPC4beta/mu-opioid cells; DAMGO-evoked Fluo4 calcium flux; stronger effect = lower value; Short transient receptor potential channel 4 (Mus musculus), Q9QUQ5; hit rate 0.39% among 300,000; AID 2247, 2010; B-score at 10 µM;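 active means B-score over 3 SD under the library average, no early fluorescence shift, positive overall ratio signal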
#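 Signal: kinetic Fluo4 fluorescence imaging of calcium influx. Material: stable TRPC4beta/mu-opioid receptor HEK293 cells. Probe or stimulus: DAMGO in two steps, submaximal then maximal.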
# TRPC4 agonist = activators of mouse TRPC4 channel, primary screen, Fluo4 calcium, HEK293 TRPC4beta/mu-opioid cells; AID 2237, 2010; Fluo4 calcium fluorescence; stronger effect = higher value; B-score at 10 µM; hit rate 0.49% among 310,000; Short transient receptor potential channel 4 (Mus musculus), Q9QUQ5;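 active means B-score above 5 SD of library B-scores, and initial fluorescence ratio not above library mean plus 5 SD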;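 further: positive B-score marks a calcium rise read as TRPC4 activation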
#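 System: HEK293 cells stably co-expressing mouse TRPC4beta and mu-opioid receptor; Schedule: Fluo4 dye loading 45 min at room temperature, 110 s recording; Detection: Fluo4 fluorescence, kinetic; Evaluation: B-scored integrated calcium fluorescence ratio; Controls: buffer (low) and maximal DAMGO (high).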
# TRPC4 spec 2 = second selectivity test of TRPC6 inhibitors: effect on mouse TRPC4. shares compounds with TRPC6 inhibitor. HEK293 TRPC4/MOR, membrane potential dye fluorescence; channel activated by saturating DAMGO dose. inhibition, % at 10 µM. hit rate 42% among 920. AID 2776;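 active means compounds whose fluorescence signal differed from control wells by over 3 SD, either direction, in both duplicate plates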
# TRPC4 spec = mouse TRPC4 modulation by TRPC6 hits, confirmation, selectivity assay for TRPC6 inhibitor project, cell-based, HEK293 TRPC4/mu-opioid, membrane potential dye; shares compounds with TRPC6 inhibitor; membrane potential fluorescence; activity change, negative = inhibition, % at 10 µM; hit rate 61% among 920; AID 2777, 2010;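 active means rise or fall in signal beyond 3 SD of buffer-only wells in both replicate plates, either sign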;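 further: integrated kinetic ratio of fluorescence range over baseline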
# HEK293 MPD ctr 2-1 = nonspecific membrane potential effects, parental HEK293, confirmation, counter-screen for TRPC6 inhibitor project, cell-based, second counter screen; hit rate 31% among 920; parental HEK293 membrane potential dye fluorescence; maximal acetylcholine challenge after compound addition; shares compounds with TRPC6 inhibitor; signal change vs control, % at 10 µM;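 active means membrane potential signal moving either way by over 3 SD of the maximum-effect control, in both duplicate plates, meaning non-specific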
# HEK293 MPD ctr-1 = membrane potential modulation in parental HEK293, confirmation, counter-screen for TRPC6 inhibitor project, cell-based | shares compounds with TRPC6 inhibitor | parental HEK293 membrane potential dye fluorescence | membrane potential signal change, % at 10 µM | hit rate 60% among 920;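 active means membrane potential signal shifting up or down by more than 3 SD of buffer-only wells, on both duplicate plates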
# HEK293 MPD ctr-2 = parental HEK293 membrane potential modulation, confirmation, counter-screen for TRPC6 modulator project, cell-based; shares compounds with TRPC6 inhibitor; AID 488924, 2010; membrane potential signal change, % at 10 µM; membrane potential dye fluorescence; hit rate 51% among 2,400;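 active means membrane potential signal moves up or down beyond 5 SD from buffer-only wells, on both duplicate plates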
# HEK293 MPD ctr 2-2 = second check of TRPC6 modulator effects in parental HEK293 cells. shares compounds with TRPC6 inhibitor. membrane potential dye fluorescence; after compound, maximal acetylcholine stimulation. inhibition, % at 10 µM. hit rate 14% among 2,400. AID 488926;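 active means membrane potential signal drops by more than 5 SD from the mean control signal, in both duplicate plates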;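 further: plate controls were acetylcholine ECmax control wells for no effect and buffer only wells for full effect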
# TRPC4 ctr mod = TRPC4 modulation by TRPC6 hit compounds, confirmation, selectivity assay for TRPC6 modulator project, cell-based, HEK293 TRPC4/mu-opioid, membrane potential dye, mouse; shares compounds with TRPC6 inhibitor; membrane potential fluorescence; percent change from control (negative = decrease, positive = increase), % at 10 µM; hit rate 69% among 2,400;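 active means membrane potential signal moved up or down beyond 5 SD of buffer control wells, in both duplicate plates, actives on both sides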;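 further: plate controls were assay buffer wells for no effect and DAMGO maximal-effect wells for full effect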
# TRPC4 ctr inh 2 = second check of whether TRPC6 modulators also affect mouse TRPC4; shares compounds with TRPC6 inhibitor; HEK293 TRPC4/mu-opioid, membrane potential dye fluorescence; stimulated with maximal-effect DAMGO; inhibition, % at 10 µM; hit rate 55% among 2,400; AID 488928;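 active means drop in membrane potential signal beyond 5 SD of the control wells in both duplicate plates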;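 further: TRPC4 counter screen for TRPC6 hits run under conditions tuned for TRPC6 not TRPC4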
# TRPC6 inh conf = mouse TRPC6 channel inhibitors, confirmation, HEK293 cells, membrane potential dye, duplicate | hit rate 43% among 3,300 | shares compounds with TRPC6 inhibitor | ACh-evoked depolarization | inhibition, % at 10 µM;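 active means fluorescence ratio falls more than 5 SD below the full-stimulation control mean, in both duplicate runs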;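 further: integrated fluorescence ratio of peak minus minimum over baseline after agonist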
# TRPC6 act confirm = mouse TRPC6 channel activators, confirmation, HEK293 cells, membrane potential dye, duplicate; HEK293-TRPC6 membrane potential dye fluorescence, FDSS; hit rate 11% among 2,800; shares compounds with TRPC6 inhibitor; activation, % at 10 µM;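 active means ratio signal rise beyond 5 SD above unstimulated control wells' mean, seen in both duplicate runs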;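 further: plate controls were buffer EC0 wells for no effect and acetylcholine ECmax response for full effect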
# * = called active by the depositor; i = inactive; · = no result shown.
SMILES,TRPC6 inhibitor,TRPC4 potent,TRPC6 activator,TRPC4 inh,TRPC4 agonist,HEK293 MPD ctr-2,HEK293 MPD ctr 2-2,TRPC4 ctr mod,TRPC4 ctr inh 2,TRPC6 inh conf,TRPC6 act confirm,others
COc1ccc2ccccc2c1/C=N/NC(=O)c1cccc(Br)c1,i,i,i,i,i,·,·,·,·,·,·,
COc1ccc(-c2nc3cccc(C)n3c2NCC2CCCO2)cc1O (stereo not given),-6.05*,i,i,i,i,-231.5%*,i,-41.5%*,46.5%*,45.0%*,i,
CC(C)(C)c1nnc(NC(=O)Cc2ccccc2[N+](=O)[O-])s1,-6.36*,i,i,i,i,i,i,i,i,i,i,
Cc1ccc(OCCN2C(=O)NC3(CCc4ccccc4C3)C2=O)cc1 (stereo not given),i,i,i,i,i,·,·,·,·,·,·,
CCOC(=O)N1CCN(C(=O)COc2ccc3ccccc3c2Br)CC1,-6.59*,i,i,i,i,i,i,12.5%*,i,i,·,
CCOC(=O)CSc1n[nH]c(NC(=O)CC)n1,i,i,i,i,i,·,·,·,·,·,·,
COc1ccc(C)cc1Nc1nc(N)c2ccccc2n1,-10.2*,i,i,i,i,-221.0%*,112.5%*,-52.0%*,91.0%*,100.0%*,i,
CC(C)CN(C(=O)CSc1nnnn1-c1ccccc1)c1c(N)n(CC(C)C)c(=O)[nH]c1=O,i,i,i,i,i,·,·,·,·,·,·,
CCS(=O)(=O)N1CCC(C(=O)Oc2ccc(C)c(C)c2)CC1,i,i,i,i,i,·,·,·,·,·,·,
CCN(CC)CCNc1c2c(c(C#N)c3nc4ccccc4n13)CCCC2,-5.06*,i,i,i,i,i,i,-18.0%*,36.5%*,42.5%*,i,
CC1CCN(c2nc(/C=C/c3ccccc3)nc3ccccc23)CC1,-6.07*,i,i,i,i,i,i,-19.0%*,i,i,i,
c1ccc(Cn2nnc3cnccc32)cc1,-8.12*,i,i,-5*,i,·,·,·,·,i,i,TRPC4 spec 2=i;TRPC4 spec=i;HEK293 MPD ctr 2-1=i;HEK293 MPD ctr-1=i
O=C(c1ccc(COc2ccccc2Cl)o1)N1CCCC1,i,i,i,i,i,·,·,·,·,·,·,
NCC12CC3CC(C1)CC(c1ccc(Br)cc1)(C3)C2,-8.56*,i,i,i,i,·,·,·,·,62.4%*,i,TRPC4 spec 2=43.5%*;TRPC4 spec=-10.2%*;HEK293 MPD ctr 2-1=i;HEK293 MPD ctr-1=-178.5%*
COc1ccc(Nc2c3c(nc4ccccc24)CCC3)cc1,-5.24*,i,i,-7*,i,157.0%*,i,24.5%*,36.0%*,i,·,
CCc1ccc2oc(-c3ccc(OC)cc3)cc(=Nc3c(C)n(C)n(-c4ccccc4)c3=O)c2c1,-7.84*,i,i,i,i,·,·,·,·,i,i,TRPC4 spec 2=i;TRPC4 spec=-13.0%*;HEK293 MPD ctr 2-1=i;HEK293 MPD ctr-1=-245.5%*
CN(C)C(=O)C(CCN1CCC(O)(c2ccc(Cl)cc2)CC1)(c1ccccc1)c1ccccc1,-5.44*,i,i,i,50*,115.0%*,i,78.5%*,112.5%*,61.0%*,·,
CCCN(CC(=O)Nc1ccccc1C)C(=O)COc1c(Cl)cccc1Cl,i,i,i,i,i,·,·,·,·,·,·,
CCOc1ccccc1NC(=S)NNS(=O)(=O)c1c(C)cc(C)cc1C,i,i,i,i,i,·,·,·,·,·,·,
Cc1ccc(SCc2cc(=O)n3ccsc3n2)c(C)c1,i,i,i,i,i,·,·,·,·,·,·,
Cc1nnc(C)c2c(C)n(-c3ccc(Cl)c(N)c3)c(C)c12,i,i,i,i,i,·,·,·,·,·,·,
CN1CCN(CCCN2c3ccccc3Sc3ccc(Cl)cc32)CC1,i,i,i,i,i,·,·,·,·,·,·,
COc1ccc(C(C(=O)NC2CCCC2)N(CC2CCCO2)C(=O)Cn2nnc(-c3ccc(C)o3)n2)cc1 (stereo not given),-6.19*,i,i,i,i,i,i,i,i,i,i,
